LEDGF integ inh = blocks HIV-1 LEDGF/p75-dependent DNA integration; TR-FRET IN-LEDGF/p75 DNA integration, Eu/Cy5; inhibition, % at 3.7 µM; 0.64% of 370,000 active;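 active means inhibition above the screen-wide mean plus 3 SD, cut at about 13% in these data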;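 further: signal is the Cy5 over europium emission ratio at 671 and 618 nm; 0% = plate median of compound wells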
NSD2 HMT inh = blocks human histone methyltransferase NSD2. NSD2 peptide methylation, AlphaScreen, 120 min. inhibition, % at 12.5 µM. 0.54% of 310,000 active. AID 743445; in the data active means inhibition above about 50%
UHRF1 MBD2 ctr = UHRF1 methyl-DNA binding inhibition; 0.75% of 370,000 active; UHRF1 binding to methylated oligo, TR-FRET; Q96T88; inhibition, % at 4.4 µM; in the data active means inhibition above about 21%;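 further: UHRF1 SRA domain binding a hemimethylated CpG hairpin DNA probe; 0% = median of test compound wells and 100% = reference inhibitor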
TDP2 inh = blocks human TDP2 phosphodiesterase activity; recombinant TDP2, T5PNP hydrolysis, p-nitrophenol absorbance 415 nm; 0.34% of 370,000 active; inhibition, % at 12.8 µM;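 active means inhibition above the mean of all tested compounds plus 3 SD, set per campaign, cut at about 25% in these data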;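 further: 0% = DMSO with enzyme and 100% = buffer with substrate but no TDP2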
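System: recombinant human TDP2 / Amount: 120 nM TDP2 per well / Also added: 5 mM T5PNP chromogenic substrate / Doses: 12.8 µM single point, 1% DMSO / Incubation: 2 h at 37 °C / Detection: p-Nitrophenol epi absorbance / Evaluation: % inhibition relative to enzyme-containing and enzyme-free wells / Repeats: singlicate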
MBD2 inh = MBD2-methylated oligo binding inhibition. TR-FRET, MBD2 binding to methylated oligonucleotide. AID 686964. 0.31% of 370,000 active. Q9UBB5. inhibition, % at 4.4 µM; in the data active means inhibition above about 13%
Target sequence (Q9UBB5 whole entry, looked up): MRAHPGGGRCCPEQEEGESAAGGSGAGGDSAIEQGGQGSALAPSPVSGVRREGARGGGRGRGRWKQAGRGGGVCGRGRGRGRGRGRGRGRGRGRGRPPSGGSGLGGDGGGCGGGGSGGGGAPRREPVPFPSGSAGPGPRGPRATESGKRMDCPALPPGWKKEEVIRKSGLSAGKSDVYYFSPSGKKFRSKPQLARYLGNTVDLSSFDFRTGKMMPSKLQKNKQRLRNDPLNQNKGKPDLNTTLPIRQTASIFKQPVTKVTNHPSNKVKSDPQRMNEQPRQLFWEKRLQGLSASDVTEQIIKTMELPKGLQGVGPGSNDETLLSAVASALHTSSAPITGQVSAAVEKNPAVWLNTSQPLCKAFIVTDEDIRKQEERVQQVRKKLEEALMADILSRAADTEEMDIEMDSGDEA
CASP6 VEID inh = caspase-6 (human) enzyme inhibition | purified caspase-6, Z-VEID-R110 cleavage fluorescence | inhibition, % at 12.5 µM | 0.53% of 350,000 active | AID 686996;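 active means mean inhibition across replicates at least about 35%, with every replicate also reaching that limit, limit read from the data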;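 further: 0% = median of neutral control wells and 100% = no fluorescence left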
* marks the source's active call; other numbers are inactive results; . = no result shown. Most compounds without a hit are left out; they make up all but 1.8% or so of the library.

SMILES	LEDGF integ inh	NSD2 HMT inh	UHRF1 MBD2 ctr	TDP2 inh	MBD2 inh	CASP6 VEID inh
O=C(NC1CCC1)[C@@H]1[C@@H](CO)[C@@H]2Cn3c(ccc(-c4ccccc4)c3=O)[C@@H]2N1CCc1ccccc1	.	.	.	.	.	2
C[C@@H]1CN([C@@H](C)CO)S(=O)(=O)c2ccc(C3=CCCC3)cc2O[C@H]1CN(C)C	.	.	.	.	.	-1
COc1ccc([Si](C)(C)[C@@H]2[C@@H](CCn3cc(CCO)nn3)O[C@]3(C(=O)N(c4ccccc4)c4ccccc43)[C@H]2C)cc1	.	.	.	.	.	-2
Cc1cccc(C(=O)NNC(=O)c2ccc(Br)cc2)c1	-1	-2	21*	1	11	-1
CCn1c(=O)c(C(=O)CN2CCN(Cc3ccc4c(c3)OCO4)CC2)c(N)n(Cc2ccccc2)c1=O	-2	-1	-1	10	2	-2
Cc1ccc(C)c(NC(=O)CN2C(=O)NC(C)(c3ccc4c(c3)OCCO4)C2=O)c1 (centres undefined)	-1	3	70*	-11	-5	3
CCN1CCN(C(C(=O)NC2CCCCC2)C2CC2)CC1 (centres undefined)	-2	.	-2	3	0	-1
CO[C@@H]1CN(C)C(=O)c2cc(NC(=O)c3cnccn3)ccc2OC[C@H](C)N(C(C)=O)C[C@@H]1C	.	.	.	.	.	-1
CC(=O)N1CC(=O)N2[C@@H](CO)[C@H](c3ccc(-c4cccc(C(=O)N(C)C)c4)cc3)[C@@H]2C1	.	.	.	.	.	1
O=C1CN(C(=O)COC(=O)c2ccc([N+](=O)[O-])o2)c2ccccc2N1	1	23	4	14	2	39*
CSc1ncccc1C(=O)OCC(=O)NCCCc1ccccc1	2	1	4	-1	4	7
COc1cc([N+](=O)[O-])cc(/C=C2/SC(=S)N(Cc3ccccc3)C2=O)c1O	2	6	-4	14	-1	.
C[C@H]1CN([C@@H](C)CO)C(=O)c2cc(-c3ccc(C#N)cc3)cnc2O[C@@H]1CN(C)C(=O)CN(C)C	.	.	.	.	.	-14
O=C1C=C(C2CCCCC2)C(=O)c2ccccc21	3	0	7	8	0	50*
CCOc1ccc(CCNC(=O)CCS(=O)(=O)c2ccc(OC)cc2)cc1OCC	-1	21	8	-9	1	38*
O=C(Nc1ccc(Cl)cc1)c1ccc2c(=O)n3c(nc2c1)CCCCC3	-3	.	1	-7	-1	1
O=C(CCN1CCCCC1)N[C@@H]1CC[C@@H](CCNC(=O)c2cc(Cl)cc(Cl)c2)O[C@H]1CO	.	.	.	.	.	-3
COC(=O)c1ccc2nc(-c3cccc(Cl)c3)c(Cc3ccccc3OC)n2c1	4	.	21*	0	7	-1
C[C@@H]1CCCCO[C@@H](CN(C)C(=O)Nc2cccc3ccccc23)[C@H](C)CN([C@@H](C)CO)C(=O)c2cc(NC(=O)Nc3cccc4ccccc34)ccc2O1	.	.	.	.	.	0
COc1cccc2c(=O)n(CC(=O)N3CCC(C)CC3)ccc12	6	.	93*	4	-8	1
Cc1ccc(S(=O)(=O)NC2=NCN(CCOC(=O)c3ccc([N+](=O)[O-])cc3)CN2)cc1	3	-3	60*	-10	2	.
CC(C)CN1CCC(CN2CCNC(=O)C2=O)CC1	2	.	-2	3	-4	36*
CCC(=O)N(C)C[C@H]1Oc2cc(C#CCN(C)C)ccc2S(=O)(=O)N([C@H](C)CO)C[C@@H]1C	.	.	.	.	.	-15
CCCC(=O)N1CC2(C1)CN(C(=O)CC)[C@@H](CO)c1c2c2ccc(OC)cc2n1C	.	.	.	.	.	0
Cc1[nH]c2ccccc2c1/C=N/NC(=O)c1cc(C(C)C)[nH]n1	-3	0	25*	8	2	1
SMILES	LEDGF integ inh	NSD2 HMT inh	UHRF1 MBD2 ctr	TDP2 inh	MBD2 inh	CASP6 VEID inh
CC(C)CCn1c(=O)c2ccccc2n2c(CCC(=O)NCC3CCCO3)nnc12 (centres undefined)	-1	-1	6	-6	-2	38*
O=C(CBr)c1ccc([N+](=O)[O-])c(CS(=O)(=O)c2ccc(Cl)cc2)c1	-3	.	70*	0	-7	1
O=C(c1ccncc1)N1CCCCN2[C@H](C1)[C@H](c1ccc(C#Cc3ccccn3)cc1)[C@@H]2CO	.	.	.	.	.	37*
Cc1cc(C(=O)COC(=O)c2cccnc2Cl)c(C)n1C	35*	2	0	2	-5	1
C[C@@H]1CN([C@H](C)CO)C(=O)c2cc(NC(=O)Cc3cn(C)c4ccccc34)ccc2O[C@@H]1CN(C)CC1CCCCC1	.	.	.	.	.	-1
CCOC(=O)CCCCC(=O)c1[nH]c(=O)[nH]c1C[n+]1ccc(C)cc1	8	1	-3	9	-4	2
CC(/C=N/n1c(-c2cccnc2)n[nH]c1=S)=C\c1ccco1	-2	7	-2	-2	-12	14
Cc1oc2ccc(O)cc2c1C(=O)c1ccc([N+](=O)[O-])cc1	1	1	2	-4	-2	-1
O=C(O)c1cc([N+](=O)[O-])ccc1NCCc1ccccc1	-3	17	25*	-8	11	14
O=C(C[C@@H]1C=C[C@@H](NC(=O)C2CCOCC2)[C@@H](CO)O1)NCC1CCCCC1	.	.	.	.	.	0
Cc1ccc(S(=O)(=O)c2c(N)n(CCC(C)C)c3nc4ccccc4nc23)cc1	3	-1	-4	1	-7	.
Cc1ccc(C(C(=O)NCc2ccc(F)cc2)N(CCCO)C(=O)C2COc3ccccc3O2)o1 (centres undefined)	1	1	23*	-2	5	2
CC=Cc1ccc2n(c1=O)C[C@H]1[C@H](CO)[C@@H](C(=O)NCC(F)(F)F)N(CCC)[C@@H]21 (mixture of isomers)	.	.	.	.	.	-7
C[C@H](CO)N1C[C@H](C)[C@@H](CN(C)Cc2cccnc2)Oc2ncc(C#Cc3cccnc3)cc2C1=O	.	.	.	.	.	-1
O=C(C[C@H]1C(=O)N(C2CCCCC2)C[C@@H]1c1ccccc1)Nc1ccc(Br)cc1	10	.	22*	6	12	2
O=C(CN1CCCCCC1)Nc1cccc([N+](=O)[O-])c1	2	6	0	12	-3	0
Cc1ccc(Cc2c(C(C)(C)C)nc3ccc(Br)cn23)cc1	2	.	23*	5	7	6
COc1cc2c(cc1OC)C(C1C(=O)CC(C)CC1=O)N(C(=O)CCl)CC2 (centres undefined)	2	-2	32*	-3	-5	6
CC(C)(O)c1cn([C@@H]2C[C@@H]3O[C@@H](CO)CC[C@@H]3O[C@@H]2CCc2ccc(-c3ccncc3)cc2)nn1	.	.	.	.	.	52*
C[C@@H]1COc2cc(N3CCC[C@H]3CO)ccc2S(=O)(=O)N1	3	.	-1	-4	-3	-3
COc1ccccc1N1CCN(C(=O)COc2cc(C)cc(C)c2)CC1	1	.	28*	8	10	-2

Screens from PubChem.
